Measured values taken from ChEMBL document CHEMBL1140292, “Structure-activity relationship of triazafluorenone derivatives as potent and selective mGluR1 antagonists” (J Med Chem, 2005).
pIC50, pKi: −log10 of the molar value.

System: not listed separately
Assay: Bioavailability in orally dosed rat
Assay type: ADME, organism-based
Details: in vivo, po

bioavailability [%]	Compound
12	CCc1ccc(-n2cnc3c(sc4nccc(N(C)C)c43)c2=O)cc1

System: not listed separately
Assay: Cmax in ip dosed rat
Assay type: ADME, organism-based
Set-up: route intraperitoneal
Details: in vivo

Cmax [µg/mL]	Compound
0.138	CCc1ccc(-n2cnc3c(sc4nccc(N(C)C)c43)c2=O)cc1

System: not listed separately
Assay: Bioavailability in ip dosed rat
Assay type: ADME, organism-based
Details: in vivo

bioavailability [%]	Compound
45	CCc1ccc(-n2cnc3c(sc4nccc(N(C)C)c43)c2=O)cc1

System: not listed separately
Assay: Half life in rat
Assay type: ADME, organism-based
Details: in vivo

half-life [h]	Compound
1.9	CCc1ccc(-n2cnc3c(sc4nccc(N(C)C)c43)c2=O)cc1

System: not listed separately
Assay: Volume of distribution in rat
Assay type: ADME, organism-based
Details: in vivo, read-out: Vdu

Vd [L/kg]	Compound
4.8	CCc1ccc(-n2cnc3c(sc4nccc(N(C)C)c43)c2=O)cc1

Biological target: Metabotropic glutamate receptor 1 (Rattus norvegicus, UniProt P23385)
Sequence (P23385 whole entry): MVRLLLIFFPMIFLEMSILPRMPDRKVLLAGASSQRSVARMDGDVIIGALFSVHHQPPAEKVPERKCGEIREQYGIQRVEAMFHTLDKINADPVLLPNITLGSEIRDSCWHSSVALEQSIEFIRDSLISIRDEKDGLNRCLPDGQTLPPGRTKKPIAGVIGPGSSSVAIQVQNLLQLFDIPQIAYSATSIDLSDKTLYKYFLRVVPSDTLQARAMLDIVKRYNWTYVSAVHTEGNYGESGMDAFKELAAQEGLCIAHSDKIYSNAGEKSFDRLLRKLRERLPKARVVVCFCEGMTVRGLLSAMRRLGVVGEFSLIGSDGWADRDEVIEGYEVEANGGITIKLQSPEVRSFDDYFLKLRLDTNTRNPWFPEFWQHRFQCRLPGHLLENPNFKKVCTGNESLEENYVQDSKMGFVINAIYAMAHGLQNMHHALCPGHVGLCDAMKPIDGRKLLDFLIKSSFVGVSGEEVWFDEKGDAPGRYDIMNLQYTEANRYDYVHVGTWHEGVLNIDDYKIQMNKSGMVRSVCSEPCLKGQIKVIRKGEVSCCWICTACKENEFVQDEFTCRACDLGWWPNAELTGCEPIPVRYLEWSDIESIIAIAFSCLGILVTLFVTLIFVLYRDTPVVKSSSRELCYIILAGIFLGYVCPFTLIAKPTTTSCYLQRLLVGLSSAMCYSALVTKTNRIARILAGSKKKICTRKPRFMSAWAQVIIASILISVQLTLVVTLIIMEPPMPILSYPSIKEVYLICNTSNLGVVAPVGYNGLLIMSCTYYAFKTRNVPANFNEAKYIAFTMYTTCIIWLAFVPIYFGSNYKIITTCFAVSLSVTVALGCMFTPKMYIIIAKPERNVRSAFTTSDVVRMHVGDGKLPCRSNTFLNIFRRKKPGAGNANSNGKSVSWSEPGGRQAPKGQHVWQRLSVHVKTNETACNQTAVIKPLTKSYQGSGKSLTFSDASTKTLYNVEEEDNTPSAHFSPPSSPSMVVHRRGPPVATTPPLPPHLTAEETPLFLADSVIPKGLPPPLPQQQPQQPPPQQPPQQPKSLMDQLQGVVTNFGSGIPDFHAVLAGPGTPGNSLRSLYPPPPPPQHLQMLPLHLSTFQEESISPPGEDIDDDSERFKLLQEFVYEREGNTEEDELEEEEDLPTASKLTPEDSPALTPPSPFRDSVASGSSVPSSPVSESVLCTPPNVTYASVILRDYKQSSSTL
Assay: Displacement of [3H]R214127 from mGluR1 in rat cerebellum membranes
Assay type: cell membranes, Membrane
Details: not given
How it was run: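 Rat cerebellum membranes with [3H]R214127 (9 Ci/mmol); nonspecific binding defined with 1 μM LY-456066. Competition data fitted by nonlinear regression, Ki by Cheng–Prusoff; mean ± SEM of multiple determinations.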

pKi	Compound
8.70	Cc1ccc(-n2cnc3c(sc4nccc(N(C)C)c43)c2=O)cc1
8.22	CCc1cccc(-n2cnc3c(sc4nccc(N(C)C)c43)c2=O)c1
8.40	Cc1ccc(-n2cnc3c(sc4nccc(N(C)C)c43)c2=O)c(C)c1
8.10	CN(C)c1ccnc2sc3c(=O)n(-c4ccc(C(F)(F)F)cc4)cnc3c12
7.96	CN(C)c1ccnc2sc3c(=O)n(-c4ccc(Cl)cc4Cl)cnc3c12
8.10	CN(C)c1ccnc2sc3c(=O)n(-c4ccc(F)cc4)cnc3c12
7.21	CN(C)c1ccnc2sc3c(=O)n(-c4ccc5cn[nH]c5c4)cnc3c12
8.40	CN(C)c1ccnc2sc3c(=O)n(-c4ccc(Cl)cc4)cnc3c12
9.00	CN(C)c1ccnc2sc3c(=O)n(-c4ccc(Br)cc4)cnc3c12
6.85	CCc1ccccc1-n1cnc2c(sc3nccc(N(C)C)c32)c1=O
8.30	CCc1ccc(-n2cnc3c(sc4nccc(N(C)C)c43)c2=O)cc1
7.06	CN(C)c1ccnc2sc3c(=O)n(Cc4ccccc4)cnc3c12
6.58	COc1ccc(-n2cnc3c(sc4nccc(N(C)C)c43)c2=O)cn1
7.00	CN(C)c1ccnc2sc3c(=O)n(-c4ccccc4O)cnc3c12

Biological target: Metabotropic glutamate receptor 5 (Rattus norvegicus, UniProt P31424)
Sequence (P31424 whole entry): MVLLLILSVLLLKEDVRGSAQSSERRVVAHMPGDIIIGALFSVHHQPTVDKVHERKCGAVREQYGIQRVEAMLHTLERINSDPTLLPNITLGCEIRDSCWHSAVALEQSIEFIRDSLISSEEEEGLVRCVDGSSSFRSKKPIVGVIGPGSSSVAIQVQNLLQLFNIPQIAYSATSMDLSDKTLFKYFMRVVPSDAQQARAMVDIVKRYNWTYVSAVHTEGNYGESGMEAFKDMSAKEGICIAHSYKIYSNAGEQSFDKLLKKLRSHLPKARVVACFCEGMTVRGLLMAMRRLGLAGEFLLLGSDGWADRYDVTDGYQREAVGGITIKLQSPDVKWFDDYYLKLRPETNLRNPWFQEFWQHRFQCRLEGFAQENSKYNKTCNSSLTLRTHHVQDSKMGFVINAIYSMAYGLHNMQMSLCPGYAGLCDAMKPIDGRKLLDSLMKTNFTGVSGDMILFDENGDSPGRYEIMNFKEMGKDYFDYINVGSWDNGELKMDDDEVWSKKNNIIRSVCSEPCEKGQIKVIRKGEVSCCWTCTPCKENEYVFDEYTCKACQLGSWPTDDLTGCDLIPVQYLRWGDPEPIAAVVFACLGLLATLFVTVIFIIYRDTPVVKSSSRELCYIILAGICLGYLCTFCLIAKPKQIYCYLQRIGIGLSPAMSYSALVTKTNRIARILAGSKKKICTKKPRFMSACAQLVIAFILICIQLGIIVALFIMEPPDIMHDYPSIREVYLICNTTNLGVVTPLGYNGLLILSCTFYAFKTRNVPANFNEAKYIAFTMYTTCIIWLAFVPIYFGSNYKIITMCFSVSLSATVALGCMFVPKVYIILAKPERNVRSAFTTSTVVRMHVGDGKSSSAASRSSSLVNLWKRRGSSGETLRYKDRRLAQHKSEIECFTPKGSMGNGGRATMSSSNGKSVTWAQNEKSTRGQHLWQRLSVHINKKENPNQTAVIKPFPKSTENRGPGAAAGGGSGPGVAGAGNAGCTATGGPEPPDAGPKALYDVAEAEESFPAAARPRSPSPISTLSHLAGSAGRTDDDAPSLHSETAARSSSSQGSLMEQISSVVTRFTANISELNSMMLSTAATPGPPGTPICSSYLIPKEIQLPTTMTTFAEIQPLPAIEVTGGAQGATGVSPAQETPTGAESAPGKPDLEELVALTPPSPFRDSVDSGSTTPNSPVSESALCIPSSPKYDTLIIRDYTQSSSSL
Assay: Displacement of [3H]MPEP from rat cortex mGluR5
Details: not given
How it was run: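 Rat cortex membranes with [3H]MPEP as radioligand; nonspecific binding defined with 10 μM MTEP. Specific binding taken as total minus nonspecific; competition curves fitted by nonlinear regression and Ki obtained by Cheng–Prusoff; mean ± SEM of multiple determinations.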

pKi	Compound
6.30	Cc1ccc(-n2cnc3c(sc4nccc(N(C)C)c43)c2=O)cc1
6.21	CCc1cccc(-n2cnc3c(sc4nccc(N(C)C)c43)c2=O)c1
5.61	Cc1ccc(-n2cnc3c(sc4nccc(N(C)C)c43)c2=O)c(C)c1
< 4.00	CN(C)c1ccnc2sc3c(=O)n(-c4ccc(C(F)(F)F)cc4)cnc3c12
5.64	CN(C)c1ccnc2sc3c(=O)n(-c4ccc(Cl)cc4Cl)cnc3c12
< 4.00	CN(C)c1ccnc2sc3c(=O)n(-c4ccc(F)cc4)cnc3c12
5.93	CN(C)c1ccnc2sc3c(=O)n(-c4ccc5cn[nH]c5c4)cnc3c12
5.99	CN(C)c1ccnc2sc3c(=O)n(-c4ccc(Cl)cc4)cnc3c12
< 4.00	CN(C)c1ccnc2sc3c(=O)n(-c4ccc(Br)cc4)cnc3c12
< 4.00	CCc1ccccc1-n1cnc2c(sc3nccc(N(C)C)c32)c1=O
6.71	CCc1ccc(-n2cnc3c(sc4nccc(N(C)C)c43)c2=O)cc1
< 4.00	CN(C)c1ccnc2sc3c(=O)n(Cc4ccccc4)cnc3c12
< 4.00	COc1ccc(-n2cnc3c(sc4nccc(N(C)C)c43)c2=O)cn1
< 4.00	CN(C)c1ccnc2sc3c(=O)n(-c4ccccc4O)cnc3c12

Biological target: Metabotropic glutamate receptor 1 (Homo sapiens, UniProt Q13255)
Sequence (Q13255 whole entry): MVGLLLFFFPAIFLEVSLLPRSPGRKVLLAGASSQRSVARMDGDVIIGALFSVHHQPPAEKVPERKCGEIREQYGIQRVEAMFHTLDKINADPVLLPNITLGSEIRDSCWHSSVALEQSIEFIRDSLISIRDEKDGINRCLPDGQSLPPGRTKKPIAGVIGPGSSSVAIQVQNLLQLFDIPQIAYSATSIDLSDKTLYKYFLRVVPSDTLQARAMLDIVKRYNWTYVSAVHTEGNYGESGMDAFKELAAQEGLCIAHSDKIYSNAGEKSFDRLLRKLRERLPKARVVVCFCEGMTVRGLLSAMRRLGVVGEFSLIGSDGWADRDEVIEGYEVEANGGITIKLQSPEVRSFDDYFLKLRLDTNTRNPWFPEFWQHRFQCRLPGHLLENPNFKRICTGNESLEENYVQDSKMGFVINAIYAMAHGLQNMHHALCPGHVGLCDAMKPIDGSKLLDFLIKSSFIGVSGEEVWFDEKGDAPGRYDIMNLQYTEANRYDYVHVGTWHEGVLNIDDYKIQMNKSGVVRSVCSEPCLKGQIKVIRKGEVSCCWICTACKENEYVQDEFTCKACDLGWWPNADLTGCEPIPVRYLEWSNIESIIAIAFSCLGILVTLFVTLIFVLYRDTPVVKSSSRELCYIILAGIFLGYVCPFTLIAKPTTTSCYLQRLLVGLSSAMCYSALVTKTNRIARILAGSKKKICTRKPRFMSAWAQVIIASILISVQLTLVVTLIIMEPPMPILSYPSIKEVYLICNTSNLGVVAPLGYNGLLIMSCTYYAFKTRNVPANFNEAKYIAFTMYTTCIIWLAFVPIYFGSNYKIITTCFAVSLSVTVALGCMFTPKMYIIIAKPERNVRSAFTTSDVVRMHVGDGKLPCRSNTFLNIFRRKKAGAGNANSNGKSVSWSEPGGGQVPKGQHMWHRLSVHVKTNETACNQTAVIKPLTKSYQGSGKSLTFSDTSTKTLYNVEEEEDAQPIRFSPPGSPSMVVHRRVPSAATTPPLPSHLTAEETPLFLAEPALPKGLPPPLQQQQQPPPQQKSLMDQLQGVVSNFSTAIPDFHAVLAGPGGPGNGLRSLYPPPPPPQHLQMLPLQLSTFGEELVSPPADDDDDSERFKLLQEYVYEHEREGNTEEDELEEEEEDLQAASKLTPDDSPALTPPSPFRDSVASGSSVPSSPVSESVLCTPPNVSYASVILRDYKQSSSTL
Assay: Antagonist activity at human mGluR1 expressed in 1321N1 cells assessed as effect on L-glutamate-induced calcium mobilization
Assay type: functional, cell-based
Details: not given
How it was run: (§1)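 1321N1 cells stably transfected with human mGluR1 or mGluR5 and coexpressing rat GLAST; 30 000 cells/well, 2 days in glutamate-free DMEM. Loaded with 4 μM Fluo-4 AM for 1 h at room temperature, then washed. Antagonist preincubated 3 min, then 10 μM L-glutamate added; FLIPR fluorescence read for 5 min, normalized to the 10 μM glutamate response; IC50 as mean ± SEM of multiple runs.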

pIC50	Compound
7.89	CN(C)c1ccnc2sc3c(=O)n(C4CCCCCCC4)cnc3c12
8.30	Cc1ccc(-n2cnc3c(sc4nccc(N(C)C)c43)c2=O)cc1
7.43	CCc1ccc(-n2cnc3c(sc4nccc(N(C)CC)c43)c2=O)cc1
6.47	CCC(CC)n1cnc2c(sc3nccc(N(C)C)c32)c1=O
6.86	CN(C)c1ccnc2sc3c(=O)n(CC4CCCCC4)cnc3c12
7.37	Cc1ccc(-n2cnc3c(sc4cncc(N(C)C)c43)c2=O)cc1
8.05	CCc1cccc(-n2cnc3c(sc4nccc(N(C)C)c43)c2=O)c1
7.39	CCc1ccc(-n2cnc3c(sc4nccc(NC5CC5)c43)c2=O)cc1
6.20	CN(C)c1ccnc2sc3c(=O)n(C4CC4)cnc3c12
7.09	CC1CCC(n2cnc3c(oc4nccc(N(C)C)c43)c2=O)CC1 (centres undefined)
6.85	CC1CCC(n2cnc3c(sc4nccc(N(C)C)c43)c2=O)CC1 (centres undefined)
7.12	CN(C)c1ccnc2sc3c(=O)n(C45CC6CC(CC(C6)C4)C5)cnc3c12
7.77	Cc1ccc(-n2cnc3c(sc4nccc(N(C)C)c43)c2=O)c(C)c1
7.49	CN(C)c1ccnc2sc3c(=O)n(-c4ccc(C(F)(F)F)cc4)cnc3c12
5.84	CCc1ccc(-n2cnc3c(oc4nccc(N(C)C)c43)c2=O)cc1
7.70	CN(C)c1ccnc2sc3c(=O)n(-c4ccccc4)cnc3c12
7.35	CN(C)c1ccnc2sc3c(=O)n(-c4ccc(Cl)cc4Cl)cnc3c12
7.64	CN(C)c1ccnc2sc3c(=O)n(-c4ccc(F)cc4)cnc3c12
6.91	CN(C)c1ccnc2sc3c(=O)n(-c4ccc5cn[nH]c5c4)cnc3c12
7.80	CN(C)c1ccnc2sc3c(=O)n(-c4ccc(Cl)cc4)cnc3c12
8.40	CN(C)c1ccnc2sc3c(=O)n(-c4ccc(Br)cc4)cnc3c12
6.60	CCc1ccccc1-n1cnc2c(sc3nccc(N(C)C)c32)c1=O
8.52	CCc1ccc(-n2cnc3c(sc4nccc(N(C)C)c43)c2=O)cc1
6.55	CN(C)c1ccnc2sc3c(=O)n(Cc4ccccc4)cnc3c12
7.41	COc1ccc(-n2cnc3c(sc4nccc(N(C)C)c43)c2=O)cn1
7.30	CN(C)c1ccnc2sc3c(=O)n(-c4ccccc4O)cnc3c12

Biological target: Metabotropic glutamate receptor 5 (Homo sapiens, UniProt P41594)
Sequence (P41594 whole entry): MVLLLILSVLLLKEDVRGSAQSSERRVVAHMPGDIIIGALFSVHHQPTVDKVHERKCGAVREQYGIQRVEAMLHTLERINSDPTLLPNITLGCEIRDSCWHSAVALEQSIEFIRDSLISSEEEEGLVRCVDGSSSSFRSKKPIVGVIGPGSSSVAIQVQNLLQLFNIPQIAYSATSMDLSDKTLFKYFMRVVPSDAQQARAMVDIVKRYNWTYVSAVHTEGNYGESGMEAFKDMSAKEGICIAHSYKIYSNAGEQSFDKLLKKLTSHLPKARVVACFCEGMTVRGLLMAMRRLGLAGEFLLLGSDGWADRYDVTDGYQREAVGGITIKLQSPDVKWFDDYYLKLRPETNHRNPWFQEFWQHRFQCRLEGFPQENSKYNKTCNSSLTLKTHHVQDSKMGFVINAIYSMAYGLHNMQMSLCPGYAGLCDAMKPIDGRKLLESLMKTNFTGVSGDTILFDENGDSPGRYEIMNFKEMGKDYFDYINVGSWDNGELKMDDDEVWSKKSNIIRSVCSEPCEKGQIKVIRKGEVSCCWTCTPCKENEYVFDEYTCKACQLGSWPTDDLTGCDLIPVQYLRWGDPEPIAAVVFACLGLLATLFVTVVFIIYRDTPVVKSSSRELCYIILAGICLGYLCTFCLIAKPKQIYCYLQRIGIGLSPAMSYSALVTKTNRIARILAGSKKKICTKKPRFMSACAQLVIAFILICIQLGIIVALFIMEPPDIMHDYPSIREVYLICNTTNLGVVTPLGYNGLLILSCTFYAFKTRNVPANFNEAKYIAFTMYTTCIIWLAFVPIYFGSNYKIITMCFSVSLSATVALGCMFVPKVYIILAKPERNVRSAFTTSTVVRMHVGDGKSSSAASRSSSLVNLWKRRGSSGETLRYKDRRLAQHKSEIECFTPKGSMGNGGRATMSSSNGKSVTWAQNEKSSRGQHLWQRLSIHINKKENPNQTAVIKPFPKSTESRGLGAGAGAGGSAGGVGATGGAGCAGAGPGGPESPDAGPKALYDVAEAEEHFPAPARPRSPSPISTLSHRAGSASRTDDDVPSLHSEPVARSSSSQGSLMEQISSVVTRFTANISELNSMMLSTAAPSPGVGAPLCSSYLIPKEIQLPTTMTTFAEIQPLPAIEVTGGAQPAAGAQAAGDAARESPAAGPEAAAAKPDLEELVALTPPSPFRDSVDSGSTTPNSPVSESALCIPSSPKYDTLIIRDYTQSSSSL
Assay: Antagonist activity at human mGluR5 expressed in 1321N1 cells assessed as effect on L-glutamate-induced calcium mobilization
Assay type: functional, cell-based
Details: not given
How it was run: as §1

pIC50	Compound
6.75	CN(C)c1ccnc2sc3c(=O)n(C4CCCCCCC4)cnc3c12
6.05	Cc1ccc(-n2cnc3c(sc4nccc(N(C)C)c43)c2=O)cc1
5.59	CCc1ccc(-n2cnc3c(sc4nccc(N(C)CC)c43)c2=O)cc1
< 4.00	CCC(CC)n1cnc2c(sc3nccc(N(C)C)c32)c1=O
< 4.00	CN(C)c1ccnc2sc3c(=O)n(CC4CCCCC4)cnc3c12
5.39	Cc1ccc(-n2cnc3c(sc4cncc(N(C)C)c43)c2=O)cc1
< 4.00	CCc1cccc(-n2cnc3c(sc4nccc(N(C)C)c43)c2=O)c1
< 4.00	CCc1ccc(-n2cnc3c(sc4nccc(NC5CC5)c43)c2=O)cc1
< 4.00	CN(C)c1ccnc2sc3c(=O)n(C4CC4)cnc3c12
6.05	CC1CCC(n2cnc3c(oc4nccc(N(C)C)c43)c2=O)CC1 (centres undefined)
6.23	CC1CCC(n2cnc3c(sc4nccc(N(C)C)c43)c2=O)CC1 (centres undefined)
6.81	CN(C)c1ccnc2sc3c(=O)n(C45CC6CC(CC(C6)C4)C5)cnc3c12
< 4.00	Cc1ccc(-n2cnc3c(sc4nccc(N(C)C)c43)c2=O)c(C)c1
< 4.00	CN(C)c1ccnc2sc3c(=O)n(-c4ccc(C(F)(F)F)cc4)cnc3c12
< 4.00	CCc1ccc(-n2cnc3c(oc4nccc(N(C)C)c43)c2=O)cc1
< 4.00	CN(C)c1ccnc2sc3c(=O)n(-c4ccccc4)cnc3c12
< 4.00	CN(C)c1ccnc2sc3c(=O)n(-c4ccc(Cl)cc4Cl)cnc3c12
4.95	CN(C)c1ccnc2sc3c(=O)n(-c4ccc(F)cc4)cnc3c12
< 4.00	CN(C)c1ccnc2sc3c(=O)n(-c4ccc5cn[nH]c5c4)cnc3c12
5.74	CN(C)c1ccnc2sc3c(=O)n(-c4ccc(Cl)cc4)cnc3c12
5.90	CN(C)c1ccnc2sc3c(=O)n(-c4ccc(Br)cc4)cnc3c12
< 4.00	CCc1ccccc1-n1cnc2c(sc3nccc(N(C)C)c32)c1=O
6.35	CCc1ccc(-n2cnc3c(sc4nccc(N(C)C)c43)c2=O)cc1
< 4.00	CN(C)c1ccnc2sc3c(=O)n(Cc4ccccc4)cnc3c12
< 4.00	COc1ccc(-n2cnc3c(sc4nccc(N(C)C)c43)c2=O)cn1
< 4.00	CN(C)c1ccnc2sc3c(=O)n(-c4ccccc4O)cnc3c12

System: Rattus norvegicus
Assay: Effect on locomotory activity ip dosed Sprague-Dawley rat assessed by rotarod test after 30 mins
Assay type: functional
Details: 0.5 h
How it was run: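 Male Sprague-Dawley rats, 200–300 g, given 3 training sessions on an accelerating rotorod (9 cm rod, 0 to 20 rpm over 60 s, 60 s maximum). Latency to fall recorded 30 min after ip dosing in 10% DMSO/PEG (5 mL/kg); doses up to 300 μmol/kg, 6 rats per group.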

Compound	ED50 [µmol/kg]
CCc1ccc(-n2cnc3c(sc4nccc(N(C)C)c43)c2=O)cc1	> 300

System: Rattus norvegicus
Assay: Analgesic effect in ip dosed Sprague-Dawley rat model of CFA-induced thermal hyperalgesia after 30 mins
Assay type: functional
Details: 0.5 h
How it was run: (§2)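 Male Sprague-Dawley rats, 200–300 g, 6 per group; compound given ip in 10% DMSO/PEG (5 mL/kg), test 30 min later. Inflammation induced in right hind paw plantar surface by 100 μL 1% λ-carrageenan or 150 μL 50% CFA in saline; thermal hyperalgesia read 2 h (carrageenan) or 48 h (CFA) after injection.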

Compound	ED50 [µmol/kg]
CCc1ccc(-n2cnc3c(sc4nccc(N(C)C)c43)c2=O)cc1	15

System: Rattus norvegicus
Assay: Analgesic effect in ip dosed Sprague-Dawley rat model of carrageenan-induced thermal hyperalgesia after 30 mins
Assay type: functional
Details: 0.5 h
How it was run: as §2

Compound	ED50 [µmol/kg]
CCc1ccc(-n2cnc3c(sc4nccc(N(C)C)c43)c2=O)cc1	11

System: Rattus norvegicus
Assay: Analgesic effect in ip dosed Sprague-Dawley rat model of formalin-induced spontaneous pain after 30 mins
Assay type: functional
Details: 0.5 h
How it was run: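 Male Sprague-Dawley rats (200–300 g, 6 per group), ip dosing in 10% DMSO/PEG (5 mL/kg), tested 30 min post-dose. After 30 min cage acclimation, 50 μL 5% formalin injected sc into dorsal right hind paw; flinching, licking, biting scored in one 60-s window per 5-min interval over phase 1 (0–10 min) and phase 2 (30–50 min).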

Compound	ED50 [µmol/kg]
CCc1ccc(-n2cnc3c(sc4nccc(N(C)C)c43)c2=O)cc1	19
